The results in this text go back to ChEMBL document CHEMBL1123706, “Design of alternate substrate inhibitors of serine proteases. Synergistic use of alkyl substitution to impede enzyme-catalyzed deacylation” (J Med Chem, 1987).

Molecules are shown by their SMILES.

For one assay, the target named is T1, Neutrophil elastase (Homo sapiens, UniProt P08246).
T1 sequence (P08246 whole entry): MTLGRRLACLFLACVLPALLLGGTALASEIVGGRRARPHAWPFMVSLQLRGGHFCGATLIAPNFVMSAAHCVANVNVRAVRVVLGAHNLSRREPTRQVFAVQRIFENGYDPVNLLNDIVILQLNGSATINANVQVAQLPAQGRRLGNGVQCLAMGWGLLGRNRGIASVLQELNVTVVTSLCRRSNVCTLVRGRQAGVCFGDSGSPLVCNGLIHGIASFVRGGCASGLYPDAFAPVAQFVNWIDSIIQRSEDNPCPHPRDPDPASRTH
Put plainly: Binding affinity against human leukocyte elastase was determined. The essentials:
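Elastase purified from human leukocytes and assayed by the progress-curve method. Enzyme turnover of a fluorogenic coumarin substrate at about 0.04 Km served as a probe of free enzyme. Buffer was 25 mM K+ HEPES, 1 M NaCl, 0.1% Brij 35, pH 7.8, 25 °C. Read-out was fluorescence at 400 nm excitation and 505 nm emission.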

Assay [1] concerns the target T2, Neutrophil elastase (Homo sapiens) (UniProt P08246).
T2 sequence (whole entry): T1 sequence (P08246 whole entry)

Assay [2] concerns the target T2, Neutrophil elastase (Homo sapiens). In words: Rate of deacylation by human leukocyte elastase. The procedure, abridged: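 Otherwise, acyl enzyme was prepared and isolated on Sephadex G-25 at low pH. Deacylation was followed as the return of activity after dilution into assay buffer containing fluorogenic substrate.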

`CCc1cccc2nc(NC(C)C)oc(=O)c12`: on Neutrophil elastase, the Ki (as a rule, the dissociation constant of the complex between target and ligand, obtained from inhibition or displacement) came out at 0.94 nM. For `CC(C)Nc1nc2ccccc2c(=O)o1`, the k1 in assay [1] was determined as 59000 M⁻¹ s⁻¹. The compound also came in with a k off in assay [2] of 0.003 s⁻¹. This compound registered a Ki at Neutrophil elastase of 52 nM.

The compound `CCCNc1nc2ccccc2c(=O)o1` returned an inhibition constant Ki on Neutrophil elastase of 91 nM. In the case of `CCCCNc1nc2ccccc2c(=O)o1`, the affinity on Neutrophil elastase, expressed as Ki, was 84 nM.

`CNc1nc2ccccc2c(=O)o1` gave a Ki on Neutrophil elastase of 6900 nM. `CCNc1nc2cccc(C)c2c(=O)o1` returned a Ki on Neutrophil elastase of 34 nM. Compound `CCCNc1nc2cccc(C)c2c(=O)o1` yielded a k1 in assay [1] of 56000 M⁻¹ s⁻¹. For the same compound, in assay [2], the k off was found to be 0.00034 s⁻¹. Further, the affinity on Neutrophil elastase, expressed as Ki, was 6 nM. For `CCNc1nc2ccccc2c(=O)o1`, the Ki at Neutrophil elastase came to 51 nM. That is a double-digit nanomolar value.

For the compound `Nc1nc2ccccc2c(=O)o1`, the Ki on Neutrophil elastase amounted to 63000 nM. The same measure, in the same setting: to `CCCCCCNc1nc2ccccc2c(=O)o1` belongs 3600 nM. In the case of `CNc1nc2cccc(C)c2c(=O)o1`, in assay [1], the k1 is 4800 M⁻¹ s⁻¹. Besides, in assay [2], the k off came to 0.15 s⁻¹. Moreover, the Ki on Neutrophil elastase turned out to be 31000 nM. Compound `CCCCNc1nc2cccc(CC)c2c(=O)o1` displayed a k1 in assay [1] of 130000 M⁻¹ s⁻¹. Also, the k off in assay [2] is 0.00053 s⁻¹. The same compound had a Ki at Neutrophil elastase of 4.2 nM. As for `CCc1cccc2nc(N)oc(=O)c12`, affinity on Neutrophil elastase was put at a Ki of 5100 nM. This lies in the single-digit micromolar range. The compound `CCC(C)Nc1nc2ccccc2c(=O)o1` (centres undefined) returned a Ki at Neutrophil elastase of 43 nM. Turning to `CCCCNc1nc2cccc(C)c2c(=O)o1`, the affinity on Neutrophil elastase, expressed as Ki, was 23 nM. `Cc1cccc2nc(NC(C)C)oc(=O)c12` showed a Ki at Neutrophil elastase of 1.5 nM.
